In ChEMBL document CHEMBL4145530, “Design, synthesis and pharmacological evaluation of N-benzyl-piperidinyl-aryl-acylhydrazone derivatives as donepezil hybrids: Discovery of novel multi-target anti-alzheimer prototype drug candidates” (Eur J Med Chem, 2018):
pIC50, pKi: −log10 of the molar value.

How the values were obtained:
[1] = target: T1, Acetylcholinesterase (Electrophorus electricus, UniProt O42275); assay: Non-competitive inhibition of electric eel AChE using acetylthiocholine iodide as substrate preincubated for 10 mins followed by substrate addition by Ellman's method
Method in brief: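 Substrate-competition kinetics with E. electricus AChE by Ellman's method: 10 min enzyme–DTNB–compound preincubation in 0.1 M phosphate, pH 7.4, then acetylthiocholine; A412 was read every 12 s for 5 min at rt. Three independent data sets, each in triplicate, were averaged and fitted to a simple noncompetitive model. That model was compared with mixed linear inhibition by AICc probability ratio.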

[2] = target: T1, Acetylcholinesterase; assay: (§1) Inhibition of electric eel AChE using acetylthiocholine iodide as substrate preincubated for 10 mins followed by substrate addition by Ellman's method
[3] = target: Acetylcholinesterase (Electrophorus electricus) (UniProt O42275); assay: as §1
[4] = Selectivity ratio of IC50 for equine serum BuChE to IC50 for electric eel AChE
Method in brief: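 Ellman kinetic assay with Electrophorus electricus AChE (acetylthiocholine) and equine serum BuChE (butyrylthiocholine iodide), […]. Enzyme was preincubated 10 min with DTNB and compound in 0.1 M sodium phosphate, pH 7.4 (final DMSO <0.2%), before substrate was added. A412 was read every 12 s for 5 min at rt to give maximum velocity. IC50 is the geometric mean of 2–3 curves, each 6 concentrations in triplicate. Selectivity is IC50 BuChE/IC50 AChE.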

[5] = target: Cholinesterase (Equus caballus) (UniProt P81908); assay: (§2) Inhibition of […] preincubated for 10 mins followed by substrate addition by Ellman's method
[6] = target: Cholinesterase (Equus caballus, UniProt P81908); assay: as §2
[7] = target: Acetylcholinesterase (Electrophorus electricus) (UniProt O42275); assay: Inhibition of electric eel AChE at 100 uM using acetylthiocholine iodide as substrate preincubated for 10 mins followed by substrate addition by Ellman's method relative to control
[8] = system: Mus musculus; assay: Antinociceptive activity in formalin-induced Swiss mouse model of hyperalgesia assessed as time spent licking the injected paw in early phase at 100 mM/kg, po pretreated for 1 hr followed by formalin injection and measured up to 5 mins (reference value: 74 +/- 7.7 secs); type: functional
[9] = system: Mus musculus; assay: Anti-inflammatory activity in Swiss mouse assessed as reduction in carrageenan-induced paw edema by measuring paw volume […] po pretreated for 1 hr followed by carrageenan injection and measured after 1 to 5 hrs by plethysmometric method (reference value: 67.73 +/- 4.2 uL); type: functional
Method in brief: (§3)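 Male Swiss mice (22–28 g) were fasted overnight and dosed orally with vehicle (2% DMSO in sterile saline), compound or indomethacin 1 h before intraplantar carrageenan. Groups (n=10) were matched on basal paw volume. Right hind paw volume was read by plethysmometer at 1, 3 and 5 h and expressed as change from basal.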

[10] = system: Mus musculus; assay: Antinociceptive activity in carrageenan-induced Swiss mouse model of mechanical hyperalgesia assessed as mechanical hyperalgesic index pretreated orally for 1 hr followed by carrageenan challenge by Von Frey filament assay; type: functional
Method in brief: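 Swiss mice were placed in wire-screen acrylic boxes 60 min before testing. Vehicle, compound or indomethacin was given orally 1 h before intraplantar carrageenan. Mechanical threshold was found by the von Frey up-and-down method, with at least 6 trials at 10 s intervals, raising filament mass until paw withdrawal. Results are given as threshold in grams; n=8.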

[11] = system: Mus musculus; assay: Anti-inflammatory activity in po dosed Swiss mouse assessed as reduction in carrageenan-induced paw edema pretreated for 1 hr followed by carrageenan injection and measured after 1 to 5 hrs by plethysmometric method; type: functional; settings: read-out: ID50 (the source's name); method in brief: as §3
[12] = system: Mus musculus; assay: Antinociceptive activity in formalin-induced Swiss mouse model of hyperalgesia assessed as time spent licking the injected paw in last phase at […], po pretreated for 1 hr followed by formalin injection and measured at 20 to 30 mins (reference value: 135.8 +/- 10.7 secs); type: functional
[13] = system: Mus musculus; assay: Inhibition of serum COX2 level in Swiss mouse model of carragenan-induced paw edema at 100 mM/kg, po pretreated for 1 hr followed by carrageenan treatment measured after 3 hrs by ELISA; type: functional
Method in brief: (§4)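 Swiss mice (n=8) received compound (100 mM/kg) or vehicle orally 1 h before intraplantar carrageenan; indomethacin was the positive control. Three hours later, blood was drawn from the heart under chloral hydrate anaesthesia and serum was collected. COX-1 and COX-2 protein was measured by sandwich ELISA read at 450 nm and expressed as percent COX level.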

[14] = system: Mus musculus; assay: Inhibition of serum COX1 level in Swiss mouse model of carragenan-induced paw edema at 100 mM/kg, po pretreated for 1 hr followed by carrageenan treatment measured after 3 hrs by ELISA; type: functional; method in brief: as §4
[15] = Cytotoxicity against human HepG2 cells assessed as cell viability at 20 to 40 uM after 6 hrs by trypan blue exclusion assay relative to control; type: cell-based; settings: read-out: Activity
[16] = system: Mus musculus; assay: Antinociceptive activity in formalin-induced Swiss mouse model of hyperalgesia assessed as time spent licking the injected paw in early phase at 39 mM/kg, po pretreated for 1 hr followed by formalin injection and measured up to 5 mins (reference value: 74 +/- 7.7 secs); type: functional
[17] = system: Mus musculus; assay: Antinociceptive activity in formalin-induced Swiss mouse model of hyperalgesia assessed as time spent licking the injected paw in last phase at 39 mM/kg, po pretreated for 1 hr followed by formalin injection and measured at 20 to 30 mins (reference value: 135.8 +/- 10.7 secs); type: functional
[18] = target: T2, Prostaglandin G/H synthase 1 (Ovis aries) (UniProt P05979); assay: Inhibition of ovine COX1 at 10 uM using arachidonic acid as substrate preincubated for 120 mins followed by substrate addition measured for 5 secs by chemiluminescence assay relative to control
T2 sequence (whole entry): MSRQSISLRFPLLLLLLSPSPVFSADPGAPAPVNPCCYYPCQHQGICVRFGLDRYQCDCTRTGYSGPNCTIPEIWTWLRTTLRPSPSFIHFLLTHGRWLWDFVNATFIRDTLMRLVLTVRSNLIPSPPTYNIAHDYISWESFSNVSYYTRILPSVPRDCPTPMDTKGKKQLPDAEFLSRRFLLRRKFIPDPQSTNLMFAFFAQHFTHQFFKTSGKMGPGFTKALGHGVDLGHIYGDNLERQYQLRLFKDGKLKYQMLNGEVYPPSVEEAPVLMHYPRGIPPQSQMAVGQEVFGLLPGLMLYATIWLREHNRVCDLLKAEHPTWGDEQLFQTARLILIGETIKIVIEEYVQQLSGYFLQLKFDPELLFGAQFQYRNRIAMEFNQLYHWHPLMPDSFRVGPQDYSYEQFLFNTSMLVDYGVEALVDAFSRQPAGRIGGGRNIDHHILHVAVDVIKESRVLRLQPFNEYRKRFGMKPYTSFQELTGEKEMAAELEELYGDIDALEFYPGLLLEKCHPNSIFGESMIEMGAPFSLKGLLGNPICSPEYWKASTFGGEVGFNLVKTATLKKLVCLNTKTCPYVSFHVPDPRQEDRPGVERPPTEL
Method in brief: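 COX-1 or COX-2 with heme was preincubated 120 min with compound (10 µM) in assay buffer. Arachidonic acid and a chemiluminescent substrate were then added at room temperature and peroxidative activity was read for 5 s; ibuprofen was the reference. Selectivity index was taken as the ratio of maximum COX-2 inhibition to COX-1 inhibition. Two independent experiments.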

T1 sequence (O42275 whole entry): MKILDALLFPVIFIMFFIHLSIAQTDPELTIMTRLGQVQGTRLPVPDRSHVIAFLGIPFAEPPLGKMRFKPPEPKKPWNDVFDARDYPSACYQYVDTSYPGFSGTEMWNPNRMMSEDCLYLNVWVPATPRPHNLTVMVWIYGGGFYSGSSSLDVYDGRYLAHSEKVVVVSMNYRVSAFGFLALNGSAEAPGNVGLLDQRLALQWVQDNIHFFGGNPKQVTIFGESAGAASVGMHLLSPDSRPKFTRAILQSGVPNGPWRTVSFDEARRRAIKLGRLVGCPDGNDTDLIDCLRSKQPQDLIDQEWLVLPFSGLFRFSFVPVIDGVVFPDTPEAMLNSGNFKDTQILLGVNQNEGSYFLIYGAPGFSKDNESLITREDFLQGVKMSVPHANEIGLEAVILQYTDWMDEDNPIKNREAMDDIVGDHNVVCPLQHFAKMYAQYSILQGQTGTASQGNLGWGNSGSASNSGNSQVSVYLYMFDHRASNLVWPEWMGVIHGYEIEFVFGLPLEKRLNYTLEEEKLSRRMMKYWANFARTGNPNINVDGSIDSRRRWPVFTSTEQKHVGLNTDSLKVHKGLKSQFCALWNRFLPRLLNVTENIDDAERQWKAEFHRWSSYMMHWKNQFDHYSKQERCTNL
Sequence of Acetylcholinesterase (Electrophorus electricus) (O42275 24-633 limits assumed): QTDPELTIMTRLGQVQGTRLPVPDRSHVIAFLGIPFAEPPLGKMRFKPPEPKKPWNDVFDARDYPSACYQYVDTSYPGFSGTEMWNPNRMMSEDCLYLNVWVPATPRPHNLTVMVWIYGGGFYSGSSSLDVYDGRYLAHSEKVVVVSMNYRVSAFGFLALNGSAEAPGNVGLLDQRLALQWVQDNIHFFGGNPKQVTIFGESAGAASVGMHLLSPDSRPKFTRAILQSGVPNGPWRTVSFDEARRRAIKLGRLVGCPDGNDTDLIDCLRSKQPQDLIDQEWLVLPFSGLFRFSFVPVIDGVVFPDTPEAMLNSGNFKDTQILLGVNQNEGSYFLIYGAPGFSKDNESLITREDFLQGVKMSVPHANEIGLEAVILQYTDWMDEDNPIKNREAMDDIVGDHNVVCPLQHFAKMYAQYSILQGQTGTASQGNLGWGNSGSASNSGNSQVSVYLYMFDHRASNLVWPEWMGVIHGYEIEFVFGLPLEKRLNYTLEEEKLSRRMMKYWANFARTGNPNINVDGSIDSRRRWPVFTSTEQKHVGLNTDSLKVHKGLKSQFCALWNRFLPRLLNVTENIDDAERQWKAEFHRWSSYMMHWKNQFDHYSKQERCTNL
Sequence of Cholinesterase (Equus caballus) (P81908 whole entry): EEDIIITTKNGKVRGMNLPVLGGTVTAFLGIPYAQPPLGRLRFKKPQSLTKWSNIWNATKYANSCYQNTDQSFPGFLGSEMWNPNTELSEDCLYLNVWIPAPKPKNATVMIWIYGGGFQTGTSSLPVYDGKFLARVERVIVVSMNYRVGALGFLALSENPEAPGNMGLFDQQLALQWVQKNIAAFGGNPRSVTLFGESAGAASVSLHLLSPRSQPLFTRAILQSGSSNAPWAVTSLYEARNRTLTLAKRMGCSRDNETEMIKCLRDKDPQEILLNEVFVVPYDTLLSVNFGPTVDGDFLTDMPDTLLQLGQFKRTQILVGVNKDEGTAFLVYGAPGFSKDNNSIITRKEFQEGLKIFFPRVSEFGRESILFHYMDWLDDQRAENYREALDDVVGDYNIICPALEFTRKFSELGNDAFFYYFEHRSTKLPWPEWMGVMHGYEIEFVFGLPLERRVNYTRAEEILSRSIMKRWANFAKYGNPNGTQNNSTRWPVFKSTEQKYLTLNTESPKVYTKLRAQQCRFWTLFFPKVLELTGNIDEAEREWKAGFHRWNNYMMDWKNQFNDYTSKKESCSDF
Sequence of Cholinesterase (P81908 whole entry): as above

With `O=C(N/N=C/c1ccc(-n2ccnc2)cc1)c1ccc(CN2CCCC(O)C2)cc1` (stereo not drawn) the pKi [1] was 4.68, the pIC50 [2] was 4.66 and the inhibition [3] was “Dose-dependent effect”. The Ratio IC50 [4] was 1.8, the inhibition [5] was “Dose-dependent effect” and the pIC50 [6] was 4.40. It also gave an inhibition [7] of over 60%.
With `CC(=O)OC1CCCN(Cc2ccc(C(=O)N/N=C/c3ccc(N)cc3)cc2)C1` (stereo not drawn) the Time [8] was 47.75 s, the pIC50 [2] was at most 4.00 and the Activity [9] was 11.43 µL. For the same compound, the Activity_index [10] was 146.1, the ED50 [11] was 4.2 µmol/kg and the Time [12] was 69.75 s.
In the case of `COc1ccc2c(c1)c(CC(=O)O)c(C)n2C(=O)c1ccc(Cl)cc1` [INDOMETHACIN], the Time [8] was 65.43 s, the “inhibition (INH)” value [13] was 40% and the “inhibition (INH)” value [14] was 52%. The Activity [9] was 14.29 µL, the Activity_index [10] was 158.1 and the ED50 [11] was 2.12 µmol/kg. It also gave a Time [12] of 22.75 s.
Compound `COc1cc2c(cc1OC)C(=O)C(CC1CCN(Cc3ccccc3)CC1)C2` (stereo not drawn) [DONEPEZIL] has a viability at 6 h, 40 µM [15] of over 90%.
With `CN1CC[C@]23c4c5ccc(O)c4O[C@H]2[C@@H](O)C=C[C@H]3[C@H]1C5` [MORPHINE] the Time [16] was 7.5 s and the Time [17] was 3.375 s.
Compound `CC(C)Cc1ccc(C(C)C(=O)O)cc1` (stereo not drawn) has an inhibition [18] of 88%.
Work on `CC(=O)Oc1ccc(/C=N/NC(=O)c2ccc(CN3CCCC(OC(C)=O)C3)cc2)cc1` (stereo not drawn) yielded a pIC50 [2] of at most 4.00 and an Activity_index [10] of 353.1.
In the case of `O=C(N/N=C/c1ccc(N2CCOCC2)cc1)c1ccc(CN2CCCC(O)C2)cc1` (stereo not drawn), the Time [8] was 62.75 s, the pIC50 [2] was at most 4.00 and the Activity [9] was 21.43 µL. It also gave an Activity_index [10] of 83.96, an ED50 [11] of 2.67 µmol/kg and a Time [12] of 69.67 s.
With `O=C(N/N=C/c1ccccc1)c1ccc(CN2CCCC(O)C2)cc1` (stereo not drawn) the pIC50 [2] was 4.52, the inhibition [3] was “Dose-dependent effect” and the inhibition [7] was over 60%.
With `O=C(N/N=C/c1ccc([N+](=O)[O-])cc1)c1ccc(CN2CCCC(O)C2)cc1` (stereo not drawn) the pKi [1] was 5.61, the pIC50 [2] was 5.57 and the inhibition [3] was “Dose-dependent effect”. For the same compound, the Activity_index [10] was 320.1, the Ratio IC50 [4] was 12.5 and the inhibition [5] was “Dose-dependent effect”. It also gave a pIC50 [6] of 4.47 and an inhibition [7] of over 60%.
In the case of `COc1ccc(/C=N/NC(=O)c2ccc(CN3CCCC(O)C3)cc2)cc1` (stereo not drawn), the pKi [1] was 4.94, the Time [8] was 13.29 s and the pIC50 [2] was 4.88. For the same compound, the inhibition [3] was “Dose-dependent effect”, the Activity [9] was 25.71 µL and the Activity_index [10] was 161.1. The Ratio IC50 [4] was 7, the inhibition [5] was “Dose-dependent effect” and the pIC50 [6] was 4.04. For the same compound, the ED50 [11] was 68.3 µmol/kg, the Time [12] was 15.86 s and the inhibition [7] was over 60%.
In the case of `O=C(N/N=C/c1ccc(Br)cc1)c1ccc(CN2CCCC(O)C2)cc1` (stereo not drawn), the pIC50 [2] was 4.92, the inhibition [3] was “Dose-dependent effect” and the Activity_index [10] was 235.8. It also gave an inhibition [7] of over 60%.
`O=C(N/N=C/c1ccc(N2CCCCC2)cc1)c1ccc(CN2CCCC(O)C2)cc1` (stereo not drawn) showed a pKi [1] of 5.01, a Time [8] of 19.63 s and a pIC50 [2] of 4.96. For the same compound, the inhibition [3] was “Dose-dependent effect”, the Activity_index [10] was 64.56 and the Ratio IC50 [4] was 5.3. The inhibition [5] was “Dose-dependent effect”, the pIC50 [6] was 4.24 and the Time [12] was 110 s. For the same compound, the inhibition [7] was over 60%.
`COc1cccc2c1C(=O)c1c(O)c3c(c(O)c1C2=O)C[C@@](O)(C(=O)CO)C[C@@H]3O[C@H]1C[C@H](N)[C@H](O)[C@H](C)O1` [DOXORUBICIN] gave a viability at 6 h, 40 µM [15] of over 90%.
With `O=C(N/N=C/c1ccc(N2CCCC2)cc1)c1ccc(CN2CCCC(O)C2)cc1` (stereo not drawn) the pIC50 [2] was 4.83, the inhibition [3] was “Dose-dependent effect” and the Activity_index [10] was 206.4. It also gave an inhibition [7] of over 60%.
With `CSc1ccc(/C=N/NC(=O)c2ccc(CN3CCCC(O)C3)cc2)cc1` (stereo not drawn) the pKi [1] was 5.07, the pIC50 [2] was 4.98 and the inhibition [3] was “Dose-dependent effect”. For the same compound, the Activity_index [10] was 260.3, the Ratio IC50 [4] was 5.7 and the inhibition [5] was “Dose-dependent effect”. It also gave a pIC50 [6] of 4.23 and an inhibition [7] of over 60%.
With `Nc1ccc(/C=N/NC(=O)c2ccc(CN3CCCC(O)C3)cc2)cc1` (stereo not drawn) the pIC50 [2] was 4.67, the inhibition [3] was “Dose-dependent effect” and the Activity_index [10] was 244.4. The inhibition [7] was over 60%.
In the case of `CC(=O)OC1CCCN(Cc2ccc(C(=O)N/N=C/c3ccc(Br)cc3)cc2)C1` (stereo not drawn), the pIC50 [2] was at most 4.00 and the Activity_index [10] was 206.9.
